In PubChem BioAssay:
Activity calls are given as the source filed them.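 The calls were made as follows, unless noted: active = viability at or under a set limit in both replicates, limit being median viability minus 3 SD (cut at about 48% in these data, passing the limit was not always enough); inconclusive = at or under the limit in just one replicate; inactive = at or above the limit in both replicates.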

Tests used:
[1] = reduced viability of SK-BR-3 breast cancer cells – cell-based, 24 h, human, pilot screen (AID 572;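 active = viability at or below 10% of carrier control in both of two separate runs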;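 also: compound exposure lasted between 18 and 24 h rather than exactly 24 h; 100% = carrier-treated control wells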); conditions: SK-BR-3 viability, CellTiter-Glo luminescence, at 10 µM, stronger effect = lower value
[2] = HUVEC growth inhibition – cell-based, human, primary screen (AID 575;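 active = viability at or below 30% in both replicate assays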;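 also: 100% = median of untreated cell wells with 0.1% DMSO on each plate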); conditions: HUVEC proliferation, CellTiter-Glo luminescence, 72 h; at 10 µM; stronger effect = lower value
Procedure, shortened: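 Assay system: primary human umbilical vein endothelial cells / Buffer or medium: endothelial basal medium with 2% FBS plus growth supplements / Compound dosing: one dose, 10 µM final, 0.1% DMSO / Timing: 72 h treatment at 37 °C / Signal: CTG luminescence / Benchmarks: 32 DMSO-only cell-control wells (high), 32 MePR drug-control wells (low) per plate / Plate: collagen-coated 384-well format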

[3] = H69AR cell proliferation blockers – human, duplicate replicates, primary screen (AID 580); conditions: H69AR lung tumor cells viability, ATP luminescence, 72 h; at 10 µM; stronger effect = lower value;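 also: 100% = mean luminescence of untreated wells and 0% = no signal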
[4] = MRP1 drug-resistance reversers in H69AR cells – cell-based, doxorubicin co-treatment, pilot screen (AID 601;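 active = viability loss from added drug above about 55%, and viability with drug at most 40%, in both replicates, limit read from the data, passing the limit was not always enough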); conditions: CellTiter-Glo, 72 h, at 10 µM; for differential viability (reversal): stronger effect = higher value
[5] = yeast transport mutant growth inhibition pilot in 384-well plates, post-Golgi transport modulator project (AID 636; in the data active = inhibition above about 31%); conditions: absorbance 615 nm, about 18 h, stronger effect = higher value
[6] = growth suppression of yeast trafficking mutant, preliminary HTS, modulators of trafficking downstream of Golgi apparatus project, 1536-format plate, OD 615 nm (AID 637; in the data active = inhibition above about 30%); conditions: yeast transport mutant growth, absorbance 615 nm, 18 h; stronger effect = higher value
[7] = H69AR cells + 2 uM doxorubicin, measured here: viability with 2 uM doxorubicin, stronger effect = lower value
[8] = H69AR cells, compound alone cytotoxicity

**Q.** Which viability [1] does the source give for `COc1ccc(C2c3c(oc4ccccc4c3=O)C(=O)N2Cc2ccncc2)cc1OC` (stereo not given) here?
**A.** The viability was 91% (inactive).

**Q.** And the viability [2]?
**A.** The viability was 96.7% (inactive).

**Q.** And the viability [3]?
**A.** The viability was 93.7% (inactive).

**Q.** And the differential viability (reversal) ([4]; H69AR cells + 2 uM doxorubicin)?
**A.** The differential viability (reversal) was -2.17% (inactive).

**Q.** What about the viability [4, 7] of the same molecule?
**A.** The viability was 95.8%.

**Q.** And the viability [4, 8]?
**A.** The viability was 93.7%.

**Q.** And the inhibition [5]?
**A.** The inhibition was -7.84% (inactive).

**Q.** And the inhibition [6]?
**A.** The inhibition was 0.18% (inactive).

**Q.** Which viability [1] does the source give for `O=C(NCc1ccccn1)c1cc(-n2cnnc2)ccc1Cl` here?
**A.** The viability was 86% (inactive).

**Q.** And the viability [2]?
**A.** The viability was 88.6% (inactive).

**Q.** And the viability [3]?
**A.** Its viability is 101% (inactive).

**Q.** What about the differential viability (reversal) ([4]; H69AR cells + 2 uM doxorubicin) of the same molecule?
**A.** The differential viability (reversal) was -1.2% (inactive).

**Q.** What about the viability [4, 7] of the same molecule?
**A.** Its viability is 102%.

**Q.** And the viability [4, 8]?
**A.** The viability was 101%.

**Q.** What about the inhibition [5] of the same molecule?
**A.** The inhibition was -2.73% (inactive).

**Q.** And the inhibition [6]?
**A.** Its inhibition is 2.79% (inactive).

**Q.** With `Cc1cc(C)n(CC(=O)O)n1` as the molecule, how does the viability [1] read?
**A.** The viability was 88% (inactive).

**Q.** What about the viability [2] of the same molecule?
**A.** The viability was 106% (inactive).

**Q.** And the viability [3]?
**A.** Its viability is 88.4% (inactive).

**Q.** What about the differential viability (reversal) ([4]; H69AR cells + 2 uM doxorubicin) of the same molecule?
**A.** Its differential viability (reversal) is -18.8% (inactive).

**Q.** And the viability [4, 7]?
**A.** The viability was 107%.

**Q.** And the viability [4, 8]?
**A.** The viability was 88.4%.

**Q.** What about the inhibition [5] of the same molecule?
**A.** Its inhibition is -7.7% (inactive).

**Q.** And the inhibition [6]?
**A.** The inhibition was -1.45% (inactive).

**Q.** With `CCCc1c(OCCCCc2nn[nH]n2)ccc(C(C)=O)c1O` as the molecule, how does the viability [1] read?
**A.** The viability was 77% (inactive).

**Q.** What about the viability [2] of the same molecule?
**A.** The viability was 67% (inactive).

**Q.** And the viability [3]?
**A.** Its viability is 84.4% (inactive).

**Q.** What about the differential viability (reversal) ([4]; H69AR cells + 2 uM doxorubicin) of the same molecule?
**A.** The differential viability (reversal) was -20.6% (inactive).

**Q.** And the viability [4, 7]?
**A.** Its viability is 105%.

**Q.** And the viability [4, 8]?
**A.** Its viability is 84.4%.

**Q.** What about the inhibition [5] of the same molecule?
**A.** The inhibition was -1.56% (inactive).

**Q.** What about the inhibition [6] of the same molecule?
**A.** Its inhibition is 3% (inactive).

**Q.** Which viability [1] does the source give for `O=C(Nc1ccccc1C(=O)NCCCn1ccnc1)c1ccccc1` here?
**A.** The viability was 81% (inactive).

**Q.** What about the viability [2] of the same molecule?
**A.** Its viability is 94.4% (inactive).

**Q.** And the viability [3]?
**A.** The viability was 96.8% (inactive).

**Q.** What about the differential viability (reversal) ([4]; H69AR cells + 2 uM doxorubicin) of the same molecule?
**A.** The differential viability (reversal) was 9.21% (inactive).

**Q.** And the viability [4, 7]?
**A.** Its viability is 87.6%.

**Q.** What about the viability [4, 8] of the same molecule?
**A.** Its viability is 96.8%.

**Q.** And the inhibition [5]?
**A.** Its inhibition is -6.62% (inactive).

**Q.** And the inhibition [6]?
**A.** The inhibition was -8% (inactive).

**Q.** Which results are given for `CCOC(=O)Cc1csc(NC(=O)CSc2nnc(C3CC3)n2C)n1`?
**A.** viability [1]: 95% (inactive); viability [2]: 107% (inactive); viability [3]: 97.9% (inactive); differential viability (reversal) ([4]; H69AR cells + 2 uM doxorubicin): 6.36% (inactive); viability [4, 7]: 91.5%; viability [4, 8]: 97.9%; inhibition [5]: -5.81% (inactive); inhibition [6]: -3.82% (inactive)

**Q.** Which results are given for `COc1cc(NC(=O)Nc2cccc(C(C)=O)c2)cc(OC)c1OC`?
**A.** viability [1]: 109% (inactive); viability [2]: 102% (inactive); viability [3]: 92.4% (inactive); differential viability (reversal) ([4]; H69AR cells + 2 uM doxorubicin): 4.83% (inactive); viability [4, 7]: 87.6%; viability [4, 8]: 92.4%; inhibition [5]: -8.36% (inactive); inhibition [6]: -0.18% (inactive)

**Q.** What does the source list for `O=c1c2cnn(-c3ccccc3)c2ncn1/N=C/c1ccncc1`?
**A.** viability [1]: 125% (inactive); viability [2]: 108% (inactive); viability [3]: 101% (inactive); differential viability (reversal) ([4]; H69AR cells + 2 uM doxorubicin): 18.9% (inactive); viability [4, 7]: 82.2%; viability [4, 8]: 101%; inhibition [5]: -5.07% (inactive); inhibition [6]: -4.91% (inactive)

**Q.** For `NC(N)=Nc1nc(CSCC/C(N)=N/S(N)(=O)=O)cs1`, which viability [1] is on record?
**A.** Its viability is 89% (inactive).

**Q.** What about the viability [2] of the same molecule?
**A.** Its viability is 98.5% (inactive).

**Q.** And the viability [3]?
**A.** The viability was 95.8% (inactive).

**Q.** What about the differential viability (reversal) ([4]; H69AR cells + 2 uM doxorubicin) of the same molecule?
**A.** Its differential viability (reversal) is -8.47% (inactive).

**Q.** And the viability [4, 7]?
**A.** Its viability is 104%.

**Q.** And the viability [4, 8]?
**A.** The viability was 95.8%.

**Q.** And the inhibition [5]?
**A.** The inhibition was 3.9% (inactive).

**Q.** What about the inhibition [6] of the same molecule?
**A.** Its inhibition is 5.33% (inactive).

**Q.** With `COC(=O)c1c(NC(=O)CSc2nnnn2C)sc(C)c1C` as the molecule, how does the viability [1] read?
**A.** Its viability is 96% (inactive).

**Q.** And the viability [2]?
**A.** Its viability is 84.9% (inactive).

**Q.** And the viability [3]?
**A.** Its viability is 92.5% (inactive).

**Q.** What about the differential viability (reversal) ([4]; H69AR cells + 2 uM doxorubicin) of the same molecule?
**A.** Its differential viability (reversal) is 4.44% (inactive).

**Q.** What about the viability [4, 7] of the same molecule?
**A.** The viability was 88.1%.

**Q.** What about the viability [4, 8] of the same molecule?
**A.** Its viability is 92.5%.

**Q.** And the inhibition [5]?
**A.** The inhibition was 0.14% (inactive).

**Q.** What about the inhibition [6] of the same molecule?
**A.** Its inhibition is -2% (inactive).

**Q.** For `C=CCc1ccccc1OCC(O)CN1CCN(Cc2ccc3c(c2)OCO3)CC1` (stereo not given), which viability [1] is on record?
**A.** The viability was 101% (inactive).

**Q.** What about the viability [2] of the same molecule?
**A.** Its viability is 73.8% (inactive).

**Q.** What about the viability [3] of the same molecule?
**A.** Its viability is 70.1% (inactive).

**Q.** What about the differential viability (reversal) ([4]; H69AR cells + 2 uM doxorubicin) of the same molecule?
**A.** Its differential viability (reversal) is -5.96% (inactive).

**Q.** And the viability [4, 7]?
**A.** The viability was 76%.

**Q.** What about the viability [4, 8] of the same molecule?
**A.** Its viability is 70.1%.

**Q.** What about the inhibition [5] of the same molecule?
**A.** The inhibition was 59.1% (active).

**Q.** And the inhibition [6]?
**A.** The inhibition was 58.4% (active).

**Q.** Which viability [1] does the source give for `Cc1cccc(NC(=O)CSc2nnc(-c3ccccc3C)o2)c1` here?
**A.** Its viability is 87% (inactive).

**Q.** And the viability [2]?
**A.** Its viability is 107% (inactive).

**Q.** What about the viability [3] of the same molecule?
**A.** The viability was 75.4% (inactive).

**Q.** And the differential viability (reversal) ([4]; H69AR cells + 2 uM doxorubicin)?
**A.** Its differential viability (reversal) is 3.35% (inactive).

**Q.** And the viability [4, 7]?
**A.** Its viability is 72%.

**Q.** And the viability [4, 8]?
**A.** Its viability is 75.4%.

**Q.** And the inhibition [5]?
**A.** The inhibition was -5.95% (inactive).

**Q.** What about the inhibition [6] of the same molecule?
**A.** The inhibition was -7.27% (inactive).

**Q.** Which viability [1] does the source give for `CCOc1ccc(-c2nc(N)ncc2-c2ccccc2)c(O)c1` here?
**A.** The viability was 136% (inactive).

**Q.** What about the viability [2] of the same molecule?
**A.** Its viability is 95.3% (inactive).

**Q.** What about the viability [3] of the same molecule?
**A.** Its viability is 65.3% (inactive).

**Q.** And the differential viability (reversal) ([4]; H69AR cells + 2 uM doxorubicin)?
**A.** Its differential viability (reversal) is -14.3% (inactive).

**Q.** What about the viability [4, 7] of the same molecule?
**A.** Its viability is 79.6%.

**Q.** What about the viability [4, 8] of the same molecule?
**A.** Its viability is 65.3%.

**Q.** And the inhibition [5]?
**A.** Its inhibition is -5.95% (inactive).

**Q.** And the inhibition [6]?
**A.** Its inhibition is -8.1% (inactive).

**Q.** Which viability [1] does the source give for `CCCCOc1ccc(S(=O)(=O)n2c(C)nc3ccccc32)cc1` here?
**A.** Its viability is 138% (inactive).

**Q.** What about the viability [2] of the same molecule?
**A.** The viability was 53.2% (inactive).

**Q.** What about the viability [3] of the same molecule?
**A.** The viability was 87.1% (inactive).

**Q.** What about the differential viability (reversal) ([4]; H69AR cells + 2 uM doxorubicin) of the same molecule?
**A.** Its differential viability (reversal) is -7.77% (inactive).

**Q.** What about the viability [4, 7] of the same molecule?
**A.** The viability was 94.8%.

**Q.** And the viability [4, 8]?
**A.** Its viability is 87.1%.

**Q.** What about the inhibition [5] of the same molecule?
**A.** The inhibition was -3.38% (inactive).

**Q.** And the inhibition [6]?
**A.** Its inhibition is 1.33% (inactive).

**Q.** For `COc1cc(C2Oc3cc(C4Oc5cc(O)cc(O)c5C(=O)C4O)ccc3OC2CO)ccc1O` (stereo not given), which viability [1] is on record?
**A.** The viability was 106% (inactive).

**Q.** What about the viability [2] of the same molecule?
**A.** The viability was 85.7% (inactive).

**Q.** And the viability [3]?
**A.** The viability was 97.4% (inactive).

**Q.** And the differential viability (reversal) ([4]; H69AR cells + 2 uM doxorubicin)?
**A.** The differential viability (reversal) was 4.15% (inactive).

**Q.** And the viability [4, 7]?
**A.** The viability was 93.2%.

**Q.** What about the viability [4, 8] of the same molecule?
**A.** The viability was 97.4%.

**Q.** And the inhibition [5]?
**A.** The inhibition was 1.3% (inactive).

**Q.** What about the inhibition [6] of the same molecule?
**A.** The inhibition was -3.5% (inactive).
